This is a sample that favours compounds with a hit; in the whole collection about 1.5% have one here.
CXCR6 block: CXCR6 receptor inhibitors, primary screen, cell-based, beta-arrestin, luminescence, CHO-K1 PathHunter, 1536-well | C-X-C chemokine receptor type 6 (Homo sapiens), O00574 | inhibition, % at 20 µM | 360,000 compounds, 0.36% hits; in the data active means inhibition above about 34%, passing the limit was not always enough;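 further: antagonist mode with CXCL16 agonist at 10 nM final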
Target sequence (O00574 whole entry, looked up): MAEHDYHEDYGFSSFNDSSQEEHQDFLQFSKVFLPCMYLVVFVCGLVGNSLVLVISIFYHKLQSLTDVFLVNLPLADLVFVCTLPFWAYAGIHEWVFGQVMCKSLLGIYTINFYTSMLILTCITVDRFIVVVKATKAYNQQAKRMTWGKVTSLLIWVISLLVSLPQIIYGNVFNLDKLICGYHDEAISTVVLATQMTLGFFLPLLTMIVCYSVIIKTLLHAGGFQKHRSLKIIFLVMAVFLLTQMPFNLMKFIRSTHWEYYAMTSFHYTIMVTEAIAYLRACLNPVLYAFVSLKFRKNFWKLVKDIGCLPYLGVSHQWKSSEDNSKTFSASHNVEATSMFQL
CCR6 antag: CCR6 receptor antagonists, primary screen, cell-based, CHO-K1, luminescence, beta-arrestin, uHTS; inhibition, % at 20 µM; 340,000 compounds, 0.49% hits; CHO-K1 CCR6 PathHunter beta-arrestin, CCL20-stimulated;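 active means compounds whose inhibition of the agonist-driven luminescence signal at 20 µM reaches about 50%, limit read from the data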;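 further: cells stimulated with CCL20 at 14 nM final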
APJ agonist: agonists of human apelin receptor APJ, primary screen, CHO-K1 cells, PathHunter beta-arrestin, luminescence | P35414 | 0% DMSO wells, 100% apelin | activation, % at 20 µM | 330,000 compounds, 0.11% hits | AID 2520, 2010;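 active means activation more than six SD over the plate average, tested at 20 µM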
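Test system: CHO-K1 APJ beta-arrestin complementation cell line. Amount: cell density 1000 per well. Controls: DMSO negative, 10 nM Apelin-13 positive. Signal: luminescent beta-gal fragment complementation, chemiluminescent substrate. Read-out basis: agonist-driven arrestin binding to APJ. Timing: compound stimulation 90 min at 25 °C, detection 60 min.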
EBI2 block: EBI2 receptor antagonists, beta-arrestin recruitment, primary screen, cell-based, luminescence, 7a,25-OHC stimulation, uHTS; 360,000 compounds, 0.81% hits; inhibition, % at 5 µM; G-protein coupled receptor 183 (Homo sapiens), P32249; 7a,25-OHC stimulated; in the data active means inhibition above about 38%;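 further: enzyme fragment complementation signal reports receptor beta-arrestin coupling in cells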
APJ antagonist: antagonists of human apelin receptor APJ, primary screen, CHO-K1 cells, beta-arrestin complementation, luminescence; P35414; inhibition, % at 20 µM; 330,000 compounds, 0.32% hits; AID 2521, 2010;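 active means inhibition above about 40% at 20 µM, limit read from the data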;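 further: cells challenged with 10 nM apelin-13 agonist together with compound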
APJ antag confirm: APJ antagonists blocking beta-arrestin recruitment, confirmation, cell-based, luminescence, single concentration, uHTS hits | 950 compounds, 66% hits | shares compounds with APJ antagonist | antagonist mode | inhibition, % at 20 µM; in the data active means inhibition above about 50%
A number is an active result.

What do the screens show for `CCCCc1c(-c2cccc(Br)c2)ncn1CCc1ccccc1OC`?
CXCR6 block: inactive; EBI2 block: inactive

How did O=C(N/N=C/c1c[nH]c2ccccc12)c1ccccc1 do in these assays?
CXCR6 block: inactive; CCR6 antag: inactive; APJ agonist: inactive; EBI2 block: inactive; APJ antagonist: inactive

Results for COc1ccc(C(=O)N(Cc2ccco2)Cc2cccs2)c(O)c1 ?
CXCR6 block: inactive; CCR6 antag: inactive; APJ agonist: inactive; EBI2 block: inactive; APJ antagonist: inactive

What do the screens show for `CC1CC(C)CN(C(=O)C2CCN(C(=O)Nc3ccccc3)CC2)C1` (configuration not stated)?
CXCR6 block: inactive; CCR6 antag: inactive; APJ agonist: inactive; EBI2 block: inactive; APJ antagonist: inactive

Results for Cc1ccc(C(=O)COC(=O)c2cnccn2)cc1[N+](=O)[O-] ?
CXCR6 block: inactive; CCR6 antag: inactive; APJ agonist: inactive; EBI2 block: inactive; APJ antagonist: 46; APJ antag confirm: 65

Results for Cc1cc(C)c2c(=O)n(CC(=O)Nc3cccc(F)c3)sc2n1 ?
CXCR6 block: inactive; CCR6 antag: inactive; APJ agonist: inactive; EBI2 block: inactive; APJ antagonist: inactive

Results for Cc1ccc(C(=O)CNc2ccccc2)cc1 ?
CXCR6 block: 47; CCR6 antag: 83; APJ agonist: inactive; EBI2 block: inactive; APJ antagonist: 44; APJ antag confirm: 110

What do the screens show for `CN(C)c1ccc(N=Nc2ccc(C(=O)O)cc2)cc1`?
CXCR6 block: inactive; CCR6 antag: inactive; APJ agonist: inactive; EBI2 block: inactive; APJ antagonist: inactive

How did Cc1ccc(-c2nc(CS(=O)CC(=O)NCCC(C)C)c(C)o2)cc1 (configuration not stated) do in these assays?
CXCR6 block: inactive; CCR6 antag: inactive; APJ agonist: inactive; EBI2 block: inactive; APJ antagonist: inactive

Results for CCNC(=O)C1(C)CCCN(CCOc2ccc(Cl)cc2)C1 (configuration not stated) ?
CXCR6 block: inactive; EBI2 block: inactive

What do the screens show for `CC(/C=N/n1c(C2CCCCC2)n[nH]c1=S)=C\c1ccccc1`?
CXCR6 block: inactive; CCR6 antag: inactive; APJ agonist: inactive; EBI2 block: inactive; APJ antagonist: 47; APJ antag confirm: 78

How did Cc1ccccc1NC(=O)CCC(=O)OCC(=O)c1cccc([N+](=O)[O-])c1 do in these assays?
CXCR6 block: inactive; CCR6 antag: 54; APJ agonist: inactive; EBI2 block: inactive; APJ antagonist: 56; APJ antag confirm: 98

Results for Cc1cc(C)c2ccc(N)nc2c1O ?
CXCR6 block: 49; CCR6 antag: 62; APJ agonist: inactive; EBI2 block: inactive; APJ antagonist: 51; APJ antag confirm: 59

What do the screens show for `C=C1C(=O)O[C@@H]2C[C@@H](C)[C@@H]3C=CC(=O)[C@@]3(C)[C@@H](OC(C)=O)[C@H]12`?
CCR6 antag: inactive; APJ agonist: inactive; APJ antagonist: 46; APJ antag confirm: 77

How did COc1ccc(S(=O)(=O)N(CC(=O)NCc2ccncc2)c2ccc(C)cc2)cc1Br do in these assays?
CXCR6 block: inactive; CCR6 antag: inactive; APJ agonist: inactive; EBI2 block: inactive; APJ antagonist: inactive

How did O=C(C(=Cc1ccc(F)cc1)c1ccccc1)c1ccc(O)cc1 do in these assays?
CXCR6 block: inactive; CCR6 antag: inactive; EBI2 block: inactive

What do the screens show for `Cc1ccc(-c2c(C(=O)N/N=C/c3cccc(Cl)c3)nnn2-c2nonc2N)cc1`?
CXCR6 block: inactive; CCR6 antag: inactive; APJ agonist: inactive; EBI2 block: inactive; APJ antagonist: 53; APJ antag confirm: 62

Results for CC1CC(C)(C)NC2(CCCC2)N1 (configuration not stated) ?
CXCR6 block: inactive; CCR6 antag: inactive; EBI2 block: inactive

What do the screens show for `CCN(CC)S(=O)(=O)c1cc(OC)ccc1N=Nc1ccc(O)c2ncccc12`?
CXCR6 block: inactive; CCR6 antag: 54.9; APJ agonist: inactive; EBI2 block: inactive; APJ antagonist: 43.1; APJ antag confirm: inactive

Results for CC(C(=O)OCC(=O)c1cccc([N+](=O)[O-])c1)N1C(=O)C2C3C=CC(C3)C2C1=O (configuration not stated) ?
CXCR6 block: inactive; CCR6 antag: 51; APJ agonist: inactive; EBI2 block: inactive; APJ antagonist: 48; APJ antag confirm: 62

Results for CCOC(=O)C1=C(c2ccccc2)N=c2s/c(=C\c3ccc(O)cc3)c(=O)n2C1c1cccs1 (configuration not stated) ?
CXCR6 block: inactive; CCR6 antag: 53.1; APJ agonist: inactive; EBI2 block: inactive; APJ antagonist: 42.4; APJ antag confirm: 101.5

Results for O=C1CN(C(=O)c2ccc(Cl)c([N+](=O)[O-])c2)c2ccccc2N1 ?
CXCR6 block: inactive; CCR6 antag: inactive; APJ agonist: inactive; EBI2 block: inactive; APJ antagonist: 41; APJ antag confirm: inactive

Results for CCOc1ccc(C(=O)Nc2cnn(Cc3ccc(Cl)c(Cl)c3)c2)cc1 ?
CXCR6 block: inactive; CCR6 antag: inactive; APJ agonist: inactive; EBI2 block: inactive; APJ antagonist: inactive

How did O=C(N/N=C/c1ccncc1)C1CC1(c1ccccc1)c1ccccc1 (configuration not stated) do in these assays?
CXCR6 block: inactive; CCR6 antag: inactive; APJ agonist: inactive; EBI2 block: inactive; APJ antagonist: inactive

How did COc1ccc(-c2c(C)nn3c(N4CCN(Cc5ccccc5)CC4)cc(C)nc23)cc1OC do in these assays?
CXCR6 block: inactive; CCR6 antag: inactive; APJ agonist: inactive; EBI2 block: inactive; APJ antagonist: inactive

How did COc1cccc(C(=O)Nc2ccc3c(c2)C(=O)N(CC2CCCO2)C3=O)c1 (configuration not stated) do in these assays?
CXCR6 block: inactive; CCR6 antag: inactive; APJ agonist: inactive; EBI2 block: inactive; APJ antagonist: inactive

How did CCOC(=O)N1CCN(C(=O)c2ccc(OC)cc2)CC1 do in these assays?
CXCR6 block: inactive; CCR6 antag: inactive; APJ agonist: inactive; EBI2 block: inactive; APJ antagonist: inactive

Results for Cc1cc(C)n2c(=O)c3ccc(Cl)cc3nc2c1C#N ?
CXCR6 block: inactive; CCR6 antag: inactive; APJ agonist: inactive; EBI2 block: inactive; APJ antagonist: inactive
